Measurements as given in PubChem BioAssay.
Records with an inconclusive call do not appear.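 The calls were made as follows, unless noted: active = cell viability at or below a set limit in both duplicate runs, the limit being the all-compound median minus 4 SD (cut at about 23% in these data, passing the limit was not always enough); inconclusive = no clear call, values can overlap the other calls; inactive = the rest.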

Experiments:
[1] = S. cerevisiae growth inhibition in permissive medium (OD615), pilot counter-assay for S. cerevisiae lifespan shortening project, permissive growth control (AID 705;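 active = growth inhibition above 25% in both replicates, a cutoff set 3 SD above the mean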); details: OD615, 24 h, at 10 µM, active compounds read high
Method in brief: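 System – S. cerevisiae with engineered DeaD lifespan system · Buffer or medium – SC raffinose/galactose permissive medium · Schedule – cells pre-grown 4 h, then 24 h compound exposure, 30 °C humidified · Technique – culture turbidity as optical density at 615 nm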

[2] = S. cerevisiae growth inhibition in restrictive medium, OD615, pilot screen, restrictive growth control, yeast lifespan reduction project (AID 706;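 active = growth inhibition above a set limit, 3 SD over mean compound inhibition, in both replicates, cut at about 43% in these data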;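 also: modified DeaD lifespan yeast strain shifted to restrictive glucose medium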); details: OD615, 48 h, at 10 µM, active compounds read high
Method in brief: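 Material: engineered S. cerevisiae DeaD strain / Medium: glucose-based CSMM-D restrictive medium / Compound: single dose of 10 µM compound final, 0.25% DMSO / Timing: 4 h pre-incubation, 48 h exposure at 30 °C / Technique: OD615 absorbance reading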

[3] = doxorubicin toxicity protection in MRP-1 cells – H69AR cells, CellTiter-Glo, duplicate, MRP-1 activator project, pilot screen (AID 807;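 active = viability increase at or above a cutoff of the median across tested compounds plus 3 SD, cut at about 8.5% in these data, passing the limit was not always enough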;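 also: compound pretreatment 18-22 h then 72 h combined with doxorubicin; 0% = doxorubicin alone and 100% = vehicle without doxorubicin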); details: H69AR viability with doxorubicin, CellTiter-Glo luminescence; at 10 µM; active compounds read high
[4] = viability of HCT116 without oncogenic beta-catenin – human colon tumor cells, pilot screen (AID 823); details: HCT116 beta-catenin knockout viability, CellTiter-Glo, 60 h; at 10 µM; active compounds read low;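 also: 0% = wells killed by 20 µM Hyamine and 100% = untreated DMSO cell wells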
[5] = viability of PTEN-null HCT116 cells – cell-based, HCT116 clonal line, CellTiter-Glo, pilot screen (AID 824;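 active = viability at or below 27.92% in each of two runs, the all-compound median minus 4 SD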;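 also: 0% = 20 µM Hyamine control and 100% = vehicle cell control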); details: HCT116 PTEN-deleted viability, 60 h, at 10 µM, active compounds read low
[6] = RAM pathway blockade in budding yeast – dse1pr::URA3 reporter, 5-FOA selection, pilot screen (AID 869;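 active = inhibition over a set limit, the all-compound mean plus 3 SD, in both replicate runs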;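 also: 0% = DMSO wells with no growth and 100% = 10 µM 1-NA-PP1 with full growth; RAM network block rescues cells from 5-FOA so hits raise OD615 growth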); details: S. cerevisiae dse1pr::URA3 5-FOA growth, OD615, 2 d; at 10 µM; active compounds read high; strain carries analog-sensitive mutant Cbk1 kinase
[7] = RAM signaling pathway blockade in yeast – S. cerevisiae, Pdr1DBD-CYC8 efflux-inhibited sensitized strain, primary screen (AID 1298;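 active = RAM network inhibition above 8.4% in each of two replicates, 3 SD over the compound average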;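 also: 0% = DMSO untreated cells without growth and 100% = 10 µM 1-NA-PP1 full growth; higher means more yeast growth rescued from 5-FOA killing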); details: S. cerevisiae cbk1-as DSE1-URA3 strain, 5-FOA growth OD615, 2 d; at 50 µM; active compounds read high

O=C(Cn1nc(Cc2cccnc2)c2ccccc2c1=O)NCC1COc2ccccc2O1 (configuration not stated)
inactive: growth inhibition [1] 3.08% | growth inhibition [2] -0.92% | viability increase [3] -1.71% | viability [4] 90.5% | viability [5] 95.3% | inhibition [6] 1.99% | RAM network inhibition [7] 0.96%

O=C(O)CSc1cccc2cccc(C(=O)O)c12
inactive: growth inhibition [1] -0.49% | growth inhibition [2] 4.41% | viability increase [3] -2.27% | viability [4] 105% | viability [5] 101% | inhibition [6] 1.54% | RAM network inhibition [7] 1.15%

CC1CCCCN1CCNC(=O)c1cnn2ccccc12 (configuration not stated)
inactive: growth inhibition [1] -12.7% | growth inhibition [2] -9.32% | viability increase [3] -1.7% | viability [4] 101% | viability [5] 91.6% | inhibition [6] 2.58% | RAM network inhibition [7] 0.01%

CCCCCn1c(CNC(=O)CC)nc2ccccc21
inactive: growth inhibition [1] -6.04% | growth inhibition [2] -11.1% | viability increase [3] 0.02% | viability [4] 97.5% | viability [5] 96.5% | inhibition [6] 1.53% | RAM network inhibition [7] 4.9%

CCOc1ccc(-n2c(SCc3ccc(C(=O)OC)o3)nc3c(c2=O)SCC3)cc1
inactive: growth inhibition [1] -21.2% | growth inhibition [2] -16.2% | viability increase [3] -2.41% | viability [4] 81.3% | viability [5] 72.7% | inhibition [6] 2.39% | RAM network inhibition [7] 6.94%

Cc1ccc(CSc2nc3c(c(=O)[nH]c(=O)n3C)n2CCC(C)C)cc1
inactive: growth inhibition [1] -2.01% | growth inhibition [2] -11.3% | viability increase [3] -7.6% | viability [4] 53.1% | viability [5] 51.2% | inhibition [6] 4.83% | RAM network inhibition [7] 7.58%

COCCOC(=O)c1c(C)oc2ccc(OCC=C(C)C)cc12
inactive: growth inhibition [1] -0.275% | growth inhibition [2] -6.21% | viability increase [3] 3.27% | viability [4] 97.8% | viability [5] 95% | inhibition [6] 0.175% | RAM network inhibition [7] 4.81%

Cc1cc(Nc2ccc(F)cc2Cl)n2ncnc2n1
inactive: growth inhibition [1] -7.73% | growth inhibition [2] 2.61% | viability increase [3] -2.45% | viability [4] 103% | viability [5] 95.1% | inhibition [6] -0.7% | RAM network inhibition [7] 1.89%

COc1ccc(C2N(c3cccc(Cl)c3)C(=O)C3CCCN32)cc1 (configuration not stated)
inactive: growth inhibition [1] 6.5% | growth inhibition [2] 6.72% | viability increase [3] -2.85% | viability [4] 102% | viability [5] 98.1% | inhibition [6] 0.115% | RAM network inhibition [7] -1.65%

CCN1C(=O)c2ccccc2S(=O)c2ccc(C(=O)N3CCCC3)cc21 (configuration not stated)
inactive: growth inhibition [1] -3.58% | growth inhibition [2] 3.54% | viability increase [3] -1.58% | viability [4] 93.3% | viability [5] 88.9% | inhibition [6] 1.16% | RAM network inhibition [7] -1.72%

Cc1cccc(-n2c(Cc3cc(=O)[nH]c(=O)[nH]3)nnc2SC(C)C)c1
inactive: growth inhibition [1] -8.09% | growth inhibition [2] -1.15% | viability increase [3] -1.84% | viability [4] 101% | viability [5] 97.7% | inhibition [6] 1.72% | RAM network inhibition [7] 3.87%

CC(=O)c1ccc(NC(=O)CN2C(=O)COc3ccc(Cl)cc32)cc1
inactive: growth inhibition [1] -16.9% | growth inhibition [2] -13.2% | viability increase [3] -2.36% | viability [4] 84% | viability [5] 79.2% | inhibition [6] 2.46% | RAM network inhibition [7] 5.11%

COc1ccc(Cc2nc(-c3ccc(-n4cccc4)cc3)no2)cc1
inactive: growth inhibition [1] 0.23% | growth inhibition [2] -11.5% | viability increase [3] 3.66% | viability [4] 98.3% | viability [5] 88% | inhibition [6] 3.82% | RAM network inhibition [7] 3.16%

Cc1ccc(-c2nn(C)c(=O)c3ccccc23)cc1CNC(=O)c1ccco1
inactive: growth inhibition [1] -19.5% | growth inhibition [2] -16.5% | viability increase [3] -6.36% | viability [4] 78.3% | viability [5] 72.9% | inhibition [6] 1.3% | RAM network inhibition [7] 6.65%

O=C(NCc1ccccn1)c1nnc(Cc2ccc(Cl)cc2)o1
inactive: growth inhibition [1] -1.48% | growth inhibition [2] 2.66% | viability increase [3] 1.55% | viability [4] 108% | viability [5] 103% | inhibition [6] 0.515% | RAM network inhibition [7] -1.46%

COc1ccc(N(CC(=O)NC2CCCCC2)S(=O)(=O)c2cccnc2)cc1
inactive: growth inhibition [1] -2.11% | growth inhibition [2] 3.61% | viability increase [3] -1.68% | viability [4] 99.6% | viability [5] 105% | inhibition [6] 1.57% | RAM network inhibition [7] 2.86%

O=C(NCc1nc2ccccc2[nH]1)c1cccs1
inactive: growth inhibition [1] -13.9% | growth inhibition [2] -1.7% | viability increase [3] 0.55% | viability [4] 105% | viability [5] 103% | inhibition [6] 2.04% | RAM network inhibition [7] 5.75%

Cc1ccc(C)c(N2CCN(c3ncnc4c3cnn4-c3ccccc3)CC2)c1
inactive: growth inhibition [1] -11.6% | growth inhibition [2] -18.3% | viability increase [3] 2.4% | viability [4] 72.5% | viability [5] 68.6% | inhibition [6] 3.82% | RAM network inhibition [7] 7.43%

O=C(Cn1c(NCCCO)nc2ccccc21)c1cccs1
inactive: growth inhibition [1] -5.45% | growth inhibition [2] -2.54% | viability increase [3] -1.98% | viability [4] 110% | viability [5] 91.7% | inhibition [6] 2.46% | RAM network inhibition [7] 0.62%

Cc1nnc2ccc(N3CCN(C(=O)c4ccccc4)CC3)nn12
inactive: growth inhibition [1] -4.49% | growth inhibition [2] 5.48% | viability increase [3] 0.13% | viability [4] 98.9% | viability [5] 95.2% | inhibition [6] 1.42% | RAM network inhibition [7] 2.92%

Cc1cccc(Nc2ncnc3nc[nH]c23)c1C
inactive: growth inhibition [1] -10.5% | growth inhibition [2] -8.69% | viability increase [3] -1.75% | viability [4] 103% | viability [5] 103% | inhibition [6] 2.98% | RAM network inhibition [7] 4.52%

Cc1cc(NC(=O)C2CC(c3ccc(F)cc3)=NO2)no1 (configuration not stated)
inactive: growth inhibition [1] -0.42% | growth inhibition [2] -0.655% | viability increase [3] -0.18% | viability [4] 101% | viability [5] 109% | inhibition [6] -0.08% | RAM network inhibition [7] 4.62%

COc1ccc(NC(=O)N(CCCN2CCOCC2)Cc2cccnc2)c(OC)c1
inactive: growth inhibition [1] -7.71% | growth inhibition [2] -3.92% | viability increase [3] -1.79% | viability [4] 100% | viability [5] 103% | inhibition [6] 1.03% | RAM network inhibition [7] 1.81%

CC(C)C(=O)Nc1ccc2c(c1)C(=O)N(CCC(=O)O)C2=O
inactive: growth inhibition [1] -4.82% | growth inhibition [2] -16.1% | viability increase [3] 0.2% | viability [4] 106% | viability [5] 100% | inhibition [6] 2.14% | RAM network inhibition [7] -0.51%

O=C(NCCOC(=O)c1ccncc1)c1ccccc1
inactive: growth inhibition [1] -0.685% | growth inhibition [2] -1.32% | viability increase [3] -0.4% | viability [4] 99.2% | viability [5] 99.7% | inhibition [6] 1.27% | RAM network inhibition [7] 3.05%

Cc1ccc(CC(CC(=O)O)C(=O)NC2CCCCC2)cc1 (configuration not stated)
inactive: growth inhibition [1] -8.33% | growth inhibition [2] -0.295% | viability increase [3] -0.76% | viability [4] 101% | viability [5] 99.2% | inhibition [6] 2.5% | RAM network inhibition [7] 3.83%

O=C(NCc1ccccc1)c1ccc(CN2CCOCC2)cc1
inactive: growth inhibition [1] 7.58% | growth inhibition [2] 2.15% | viability increase [3] -0.24% | viability [4] 100% | viability [5] 104% | inhibition [6] 0.89% | RAM network inhibition [7] 9.41%

Cc1cc(C)n2nc(S(=O)(=O)NC3CCCCC3)nc2n1
inactive: growth inhibition [1] -7.41% | growth inhibition [2] -7.9% | viability increase [3] -0.66% | viability [4] 103% | viability [5] 98.5% | inhibition [6] 1.06% | RAM network inhibition [7] -0.89%

CC(C)CCOC(=O)C1C2C=CC3(CN(Cc4cccs4)C(=O)C13)O2 (configuration not stated)
inactive: growth inhibition [1] -9.53% | growth inhibition [2] 2.99% | viability increase [3] -0.61% | viability [4] 94.3% | viability [5] 91.2% | inhibition [6] 0.305% | RAM network inhibition [7] 2.76%

Cc1cccc(NC(=O)CSc2nnc(-c3ccccc3)n2N)c1C
inactive: growth inhibition [1] -9.02% | growth inhibition [2] -15.1% | viability increase [3] -2.08% | viability [4] 94.4% | viability [5] 90.2% | inhibition [6] 1.85% | RAM network inhibition [7] 0.16%

Cc1ccccc1-c1nc(CN2CCC(C(=O)N3CCN(c4ccccn4)CC3)CC2)c(C)o1
inactive: growth inhibition [1] -7.71% | growth inhibition [2] -18.8% | viability increase [3] -5.67% | viability [4] 61.6% | viability [5] 67.7% | inhibition [6] 1.33% | RAM network inhibition [7] -0.47%

CC(C)(C)NC(=O)c1ccc(NC(=O)C2COc3ccccc3O2)cc1 (configuration not stated)
inactive: growth inhibition [1] -6.05% | growth inhibition [2] -6.04% | viability increase [3] -0.73% | viability [4] 99.3% | viability [5] 96.4% | inhibition [6] 1.9% | RAM network inhibition [7] -0.88%

Nc1nc2n(n1)C(c1ccccc1Cl)CC(c1ccc(F)cc1)N2 (configuration not stated)
inactive: growth inhibition [1] 0.695% | growth inhibition [2] 2.18% | viability increase [3] -0.54% | viability [4] 91.6% | viability [5] 88.8% | inhibition [6] 2.58% | RAM network inhibition [7] 0.48%

Cc1cnc(C(=O)OCC(=O)Nc2cccc(Cl)c2)cn1
inactive: growth inhibition [1] -0.055% | growth inhibition [2] 1.48% | viability increase [3] -3.1% | viability [4] 92.5% | viability [5] 92.3% | inhibition [6] 0.405% | RAM network inhibition [7] 0.67%

CCOC(=O)c1sc(NC(=O)c2ccco2)nc1-c1ccccc1
inactive: growth inhibition [1] -1.62% | growth inhibition [2] -1.76% | viability increase [3] -2.38% | viability [4] 105% | viability [5] 95.5% | inhibition [6] 4.44% | RAM network inhibition [7] 4.08%

CCOc1ccc(-c2noc(CCC(=O)O)n2)cc1
inactive: growth inhibition [1] 6.08% | growth inhibition [2] -3.1% | viability increase [3] 0.28% | viability [4] 102% | viability [5] 95.1% | inhibition [6] 1.56% | RAM network inhibition [7] 0.42%
